Data from article PMC5066155 (ACS Medicinal Chemistry Letters, 2016).
Where two headings read alike, the source gives them in different places.

Tests used:
[1] = tested on: sPLA2 activity in HepG2 cells; test: sPLA2 activity inhibition in HepG2 cells; type: cell-based; conditions: Homo sapiens, HepG2, read-out: sPLA2 activity inhibition IC50
[2] = tested on: cynomolgus monkey plasma sPLA2; test: In vitro sPLA2 inhibition in cynomolgus monkey plasma; type: biochemical; conditions: read-out: ICu,50
[3] = tested on: human plasma sPLA2 activity; test: Human plasma sPLA2 inhibition assay; type: biochemical
Outline: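 Inhibition of endogenous sPLA2 activity in human plasma, run by a previously established protocol. The plasma IC50 is converted to an unbound value: IC50 × Fu/100, where Fu = 100 − human plasma protein binding (%). Values are means of at least two experiments, with experimental error within 20% of the value.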

[4] = Pharmacokinetics in mouse; conditions: in vivo, iv, 10 μmol/kg
[5] = Toxicological profile in animals; type: in vivo; conditions: rats, dogs, and cynomolgus monkeys
[6] = Pharmacokinetics in dog; conditions: in vivo, iv, 1 μmol/kg
[7] = Pharmacokinetics in rat; conditions: in vivo, iv, 2 μmol/kg
[8] = molecular target: T1, sPLA2-IIa (Homo sapiens, UniProt P14555); test: Ligand efficiency / ligand lipophilicity efficiency from sPLA2-IIa IC50; conditions: pIC50 (sPLA2-IIa) – logD
T1 sequence (P14555 21-144): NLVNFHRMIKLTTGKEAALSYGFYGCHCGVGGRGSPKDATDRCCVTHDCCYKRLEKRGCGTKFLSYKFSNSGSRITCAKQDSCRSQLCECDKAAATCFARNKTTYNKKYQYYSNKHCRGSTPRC

[9] = molecular target: T1, sPLA2-IIa; test: sPLA2 inhibition assay using phosphatidylcholine as substrate; type: biochemical; conditions: for increase in affinity/potency compared to 1: sPLA2-IIa, relative to compound 1
[10] = molecular target: IKs (Homo sapiens, UniProt P51787); test: IonWorks patch clamp, CHO cells expressing IKs; type: cell-based
Chain of IKs (P51787 whole entry): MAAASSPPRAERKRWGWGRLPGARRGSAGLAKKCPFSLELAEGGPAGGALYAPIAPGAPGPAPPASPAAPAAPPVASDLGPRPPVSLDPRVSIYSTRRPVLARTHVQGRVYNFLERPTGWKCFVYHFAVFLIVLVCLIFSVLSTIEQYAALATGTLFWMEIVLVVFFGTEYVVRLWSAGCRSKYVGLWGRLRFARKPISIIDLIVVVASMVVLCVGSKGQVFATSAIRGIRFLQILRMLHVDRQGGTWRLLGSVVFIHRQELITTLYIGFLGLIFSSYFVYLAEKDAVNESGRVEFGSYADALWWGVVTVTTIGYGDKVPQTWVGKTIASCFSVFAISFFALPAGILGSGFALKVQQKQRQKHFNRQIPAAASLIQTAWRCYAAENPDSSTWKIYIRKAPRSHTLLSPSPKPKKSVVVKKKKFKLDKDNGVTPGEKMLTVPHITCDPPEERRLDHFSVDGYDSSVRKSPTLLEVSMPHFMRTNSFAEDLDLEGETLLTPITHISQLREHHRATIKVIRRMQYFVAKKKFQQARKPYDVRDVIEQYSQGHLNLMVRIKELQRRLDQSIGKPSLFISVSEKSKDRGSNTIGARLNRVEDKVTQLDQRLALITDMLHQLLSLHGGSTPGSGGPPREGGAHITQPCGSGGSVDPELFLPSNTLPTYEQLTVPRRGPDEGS

[11] = molecular target: T2, human OATP1B1 (Homo sapiens, UniProt Q9Y6L6); test: Inhibition of pivastatin uptake to HEK293 cells transfected with human OATP1B1; type: cell-based
T2 sequence (Q9Y6L6 1-691): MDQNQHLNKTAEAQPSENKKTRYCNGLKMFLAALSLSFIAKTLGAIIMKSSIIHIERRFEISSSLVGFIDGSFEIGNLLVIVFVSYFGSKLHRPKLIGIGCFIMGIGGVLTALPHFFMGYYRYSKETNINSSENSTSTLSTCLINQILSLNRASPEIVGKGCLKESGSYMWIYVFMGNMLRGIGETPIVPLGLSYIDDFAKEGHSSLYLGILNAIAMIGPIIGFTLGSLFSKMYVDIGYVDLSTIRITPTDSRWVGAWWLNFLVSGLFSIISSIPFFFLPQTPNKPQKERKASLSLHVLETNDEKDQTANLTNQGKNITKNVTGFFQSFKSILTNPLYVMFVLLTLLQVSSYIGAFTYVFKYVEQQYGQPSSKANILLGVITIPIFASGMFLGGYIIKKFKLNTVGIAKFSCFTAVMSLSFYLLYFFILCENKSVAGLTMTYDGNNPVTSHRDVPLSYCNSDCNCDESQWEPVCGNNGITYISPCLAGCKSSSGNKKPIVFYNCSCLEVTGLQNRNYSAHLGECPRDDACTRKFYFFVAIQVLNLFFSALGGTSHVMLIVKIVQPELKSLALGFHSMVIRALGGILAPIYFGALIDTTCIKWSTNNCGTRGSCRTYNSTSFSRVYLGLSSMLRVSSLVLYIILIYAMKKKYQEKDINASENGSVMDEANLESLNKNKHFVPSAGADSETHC
Outline: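 HEK293 cells transfected with human OATP1B1 are used to measure the test compound's inhibition of pivastatin uptake into the cells. The IC50 is reported as an estimated value. Results are means of at least two experiments, with experimental error within 20% of the value.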

[12] = molecular target: T3, sPLA2-V (Homo sapiens, UniProt P39877); test: sPLA2 inhibition assay using phosphatidylcholine as substrate; type: biochemical
T3 sequence (P39877 21-138): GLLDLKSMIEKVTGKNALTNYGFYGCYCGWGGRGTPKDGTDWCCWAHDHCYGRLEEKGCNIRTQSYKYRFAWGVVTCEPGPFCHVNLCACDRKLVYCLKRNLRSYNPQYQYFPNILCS

[13] = Intrinsic clearance in human hepatocytes; type: in vitro ADME; conditions: pH 7.4
[14] = molecular target: T4, sPLA2-X (Homo sapiens, UniProt O15496); test: sPLA2 inhibition assay using phosphatidylcholine as substrate; type: biochemical
T4 sequence (O15496 43-165): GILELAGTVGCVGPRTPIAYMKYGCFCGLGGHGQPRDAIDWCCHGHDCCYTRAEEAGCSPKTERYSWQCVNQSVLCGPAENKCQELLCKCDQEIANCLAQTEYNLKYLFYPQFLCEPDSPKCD

[15] = read-out: plasma ICu,50, plasma sPLA2 IC50 × Fu/100
[16] = read-out: plasma ICu,50, plasma sPLA2 IC50 × Fu/100, NA = not active at maximum tested concentration (25 μM)

C[C@H](Cc1cccc(-c2cc(Cc3ccccc3)ccc2C(N)=O)c1)C(=O)O [(R)-7]
IC50 [1]: < 14 nM | IC50 [2]: 1 nM | IC50 [3, 15]: 0.1 nM | clearance [4]: 9.2 mL/min/kg | toxicological profile [5]: favorable toxicological profile | clearance [6]: 0.2 mL/min/kg | clearance [7]: 1 mL/min/kg

NC(=O)c1ccc(Cc2ccccc2)cc1 [Compound 1, 4-benzylbenzamide]
IC50 [3, 16]: 900 nM | LLE [8]: 2.2

NC(=O)c1ccc(Cc2ccccc2)cc1-c1cccc(CC(=O)O)c1 [Compound 3]
increase in affinity/potency compared to 1 [9]: more than 300 fold

NC(=O)c1ccc(Cc2ccccc2)cc1-c1cccc(CCC(=O)O)c1 [Compound 4]
increase in affinity/potency compared to 1 [9]: 2000 fold | IC50 [10]: > 33300 nM | IC50 [3, 15]: 7 nM | clearance ([7]; Sprague-Dawley): 1 mL/min/kg

CC(Cc1cccc(-c2cc(Cc3ccccc3)ccc2C(N)=O)c1)C(=O)O (stereo not shown) [Compound 7]
IC50 [11]: > 25000 nM

CCC(Cc1cccc(-c2cc(Cc3ccccc3)ccc2C(N)=O)c1)C(=O)O (stereo not shown) [Compound 8]
IC50 [3, 15]: 0.8 nM

NC(=O)c1ccc(Cc2ccccc2)cc1-c1cccc(CC2(C(=O)O)CC2)c1 [Compound 9]
IC50 [9]: 18 nM | IC50 [12]: 250 nM | hepatocyte CLint at 1 µM [13]: 21 µL/min/1e6 cells | IC50 [3, 15]: 0.9 nM | IC50 [14]: 580 nM

CCc1c(C(=O)C(N)=O)c2c(OCC(=O)O)cccc2n1Cc1ccccc1 [varespladib, reference compound]
IC50 [3, 16]: 8 nM
